Only some compounds are listed: those with a hit (about 2.3% of all), similar ones and a draw of the others.
PAX8 reporter – inhibitors of PAX8-driven TPO luciferase reporter, primary screen, RMG-I cells, single concentration; SteadyGlo, 24 h; inhibition, % at 12.6 µM; 1.2% of 360,000 active;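 active means mean replicate inhibition at least 60% with every replicate also reaching 60%; inconclusive means only one of the two criteria is met; inactive means mean below 60% and not all replicates reaching 60%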;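 further: luciferase light reporting Pax8 driven TPO promoter activity; plate controls were median of neutral control wells for no effect and mitoxantrone controls for full effect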
Env fusion inh – inhibitors of HIV-1 Env-driven cell-cell fusion, primary screen, HeLa-JRFL effector, CEM21 target cells, luciferase | inhibition, % at 12.3 µM | 1.1% of 360,000 active | AID 651610, 2012;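 active means mean replicate inhibition score of at least 50 and every replicate individually at or above 50; inconclusive means only one of the two criteria met; inactive means mean below 50 and not all replicates reaching 50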;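 further: 0% = plate neutral controls and 100% = maraviroc near 300 nM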
EWS-Fli block – EWS/Fli-driven NR0B1 reporter inhibitors, primary screen, A673 cells, NR0B1 luciferase, luminescence, MLPCN library | viability-normalised | inhibition, % at 12.6 µM | 0.67% of 350,000 active | AID 651661, 2012;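 active means mean inhibition of at least 50% after viability correction, with every replicate also passing that limit; inconclusive means mean reaches 50% but only one of two replicates passes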;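 further: firefly luciferase signal divided by Alamar Blue viability fluorescence both relative to DMSO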
F508del corr – F508del CFTR correction, initial screen, CFBE line, single point; CFBE cells, YFP halide quenching; stimulated with forskolin plus potentiator P3; % fluorescence drop versus neutral controls; activity (quench increase), % at 7.58 µM; 0.36% of 350,000 active;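 active means mean added fluorescence quench of at least 8% versus neutral control, with both replicates also reaching 8%; inconclusive means only one of the mean or replicate conditions met; inactive means mean below 8% and not both replicates reaching 8%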;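 further: cells transiently co-express mutant CFTR-F508del with the halide-sensitive YFP; corrector assay measuring rescue of mutant channel to the surface after 24 h compound exposure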
PGC1a acetyl inh – inhibitors of PGC1a acetylation signal, primary screen, cell-based, U2OS, AlphaScreen, inhibitor mode | AlphaScreen anti-acetyl-lysine; with virally co-expressed GCN5 acetyltransferase | inhibition, % at 15.6 µM | 0.17% of 350,000 active;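 active means every replicate shows inhibition of at least 40%; inconclusive means mean inhibition at least 40% but some replicate below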;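 further: 0% = neutral control wells and 100% = positive control wells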
FN deposition inh – inhibitors of fibronectin matrix deposition, primary screen, AH1F cells, Alexa488-fibronectin fluorescence, plate reader; AH1F fibroblasts, overnight; inhibition, % at 12.6 µM; 0.086% of 350,000 active; AID 743247, 2014;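 active means mean inhibition across replicates of 30% or more, regardless of how many single replicates reach that level; inconclusive means mean under 30% yet at least half of replicates reach 30%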;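 further: positive control wells lacked labelled fibronectin entirely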
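Material: AH1F fibroblasts assembling fluorescent fibronectin matrix; amount: 10000 AH1F cells/well; medium: DMEM, 2% serum; reagent: Alexa488-fibronectin, 24 nM final in well; dosing: single compound dose, delivered by pin transfer; incubation: 1 h adhesion, overnight exposure; detection: fluorescence after three HBSS washes, excitation 485 nm, emission 525 nm; measure: fibronectin deposition inhibition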
Starred values were filed as active, the others as inactive; i = inactive; ? = inconclusive; nt = no result shown; [ ] = remark or other dose.

SMILES	PAX8 reporter	Env fusion inh	EWS-Fli block	F508del corr	PGC1a acetyl inh	FN deposition inh
O=C(CSc1nnc(-c2ccccc2)c(-c2ccccc2)n1)NCc1ccco1	nt	-2	nt	nt	-13	1
C[C@H](CO)N1C[C@H](C)[C@H](CN(C)Cc2ccccc2F)Oc2cc(C3=CCCC3)ccc2S1(=O)=O	55	68*[16.7 µM]	42	-1	-18	8
CN1[C@H](CO)[C@@H]2c3ccccc3N(C(=O)c3ccc(F)cc3)C[C@@H]21	8	nt	-7	-4	-2	nt
O=[N+]([O-])c1ccc(Sc2cccc3cccnc23)c([N+](=O)[O-])c1	nt	nt	-33	-6	-35	nt
O=c1cc(O)c2sc3nc(-c4ccccc4)cc(C(F)(F)F)c3c2[nH]1	14	13	nt	nt	-4	0
O=C(C[C@@H]1C=C[C@@H](NC(=O)C2CCOCC2)[C@@H](CO)O1)NCc1ccccc1Cl	nt	nt	1	2	7	nt
CC1(C)N=C(N)N=C(N)N1c1cc(Cl)ccc1Cl	1	-6	-1	nt	-2	6
C[C@@H]1CCCCO[C@@H](CN(C)Cc2ccc(Cl)c(Cl)c2)[C@@H](C)CN([C@H](C)CO)C(=O)c2cc(NC(=O)c3ccccc3)ccc2O1	15	-21[16.7 µM]	-16	3	-6	-8
O=C(C[C@@H]1CC[C@H]2[C@@H](COC[C@@H](O)CN2Cc2cc(F)cc(F)c2)O1)NCc1cccc(F)c1	12	nt	2	-4	0	0
COc1ccc(CNCC(O)(c2ccc(Cl)cc2)c2ccc(Cl)cc2)cc1OC	nt	63*	nt	nt	nt	21
O=C(O)CCCCCCCCc1cn(Cc2ccc(C(=O)c3ccccc3)cc2)nn1	24	-86	54*	14*	-3	-7
Oc1ccc(Cl)cc1-c1cc(C(F)(F)C(F)F)nc(-c2ccccc2)n1	7	67*	nt	nt	nt	nt
C[C@@H]1CCCCO[C@@H](CN(C)C(=O)c2ccncc2)[C@H](C)CN([C@@H](C)CO)C(=O)c2cc(NC(=O)C3CCCCC3)ccc2O1	3	-11[16.7 µM]	-13	0	5	nt
O=C(O)/C=C/c1ccc(S(=O)(=O)Nc2ccc(OCc3ccccc3)cc2)cc1	-13	10	-16	-3	-2	12
C=CCC[C@H](Cc1ccc(F)cc1)C(=O)OC[C@@H](NC(=O)[C@@H](CC=C)CC(=O)N[C@@H](CO)Cc1ccccc1)C(C)(C)C	108*	14	11	1	nt	-4
O=C1CCCCC1Sc1nnc(-c2ccc3c(c2)OCO3)o1 (stereo not drawn)	22	68*	30	-2	4	-10
COc1ccc(NC(=O)Cn2c(C)cc(=O)c3ccccc32)cc1	29	36	8	-2	4	-4
Cc1ccc(S(=O)(=O)N(C)C[C@H]2Oc3ccc(NC(=O)Nc4ccc(F)cc4)cc3CC(=O)N([C@H](C)CO)C[C@@H]2C)cc1	-9	3[16.7 µM]	-4	0	1	nt
C[C@H]1CN(C)C(=O)c2cccc(NS(C)(=O)=O)c2O[C@@H]1CN(C)C	nt	nt	nt	nt	nt	-6
CC(C)CC#Cc1ccc2c(c1)O[C@@H](CN(C)S(=O)(=O)c1cccc(F)c1)[C@@H](C)CN([C@@H](C)CO)S2(=O)=O	nt	77*[16.7 µM]	18	0	nt	nt
CC12CCC(=O)N1C(C(=O)Nc1nc3ccc(Cl)cc3s1)CS2 (stereo not drawn)	7	-5	-20	-5	6	-12
C[C@@H]1CN([C@@H](C)CO)C(=O)c2cc(NS(=O)(=O)c3cccs3)ccc2O[C@@H](C)CCCCO[C@H]1CN(C)Cc1ccc(C(F)(F)F)cc1	84*	58*[16.7 µM]	17	0	-5	nt
CC(=O)N1C[C@@H]2C(c3ccccc3)[C@H](C1)N2C(C)=O (stereo partly drawn)	nt	nt	nt	nt	nt	-24
Cc1cccc(CS(=O)(=O)c2ncc(Cl)c(C(=O)NCc3ccc4c(c3)OCO4)n2)c1	-6	44	nt	-1	-39	11
CCC(C)(C)NC(=O)C(c1ccc(C)cc1)N(CC1CCCO1)C(=O)c1csnn1 (stereo not drawn)	-19	72*	-21	1	nt	-1
SMILES	PAX8 reporter	Env fusion inh	EWS-Fli block	F508del corr	PGC1a acetyl inh	FN deposition inh
C[C@H](CO)N1C[C@H](C)[C@@H](CN(C)S(=O)(=O)c2cn(C)cn2)Oc2ccc(NC(=O)Nc3ccc(F)cc3)cc2CC1=O	8	8[16.7 µM]	-7	-3	1	nt
C=C1C(=O)O[C@@H]2C[C@@H](C)[C@@H]3C=CC(=O)[C@@]3(C)[C@@H](OC(C)=O)[C@H]12	102*	129*	62*	-2	nt	39*
CCC(=O)NC(c1cc(Cl)c2cccnc2c1O)C1CC1 (stereo not drawn)	66*	44	27	1	nt	9
COc1cc(-c2nc3oc4ccccc4c(=O)c3c(=O)n2Cc2ccco2)cc(OC)c1OC	31	92*	nt	nt	3	-8
C=CC[C@]1(C(=O)N(C)C)N=C(c2ccc(OCCCO)cc2)O[C@H]1c1ccccc1	nt	4[16.7 µM]	-8	-1	-8	nt
CCC(C)(C)NC(=O)c1cc(C(=O)OC)cc([N+](=O)[O-])c1	-7	-47	nt	nt	0	-3
COc1ccc(S(=O)(=O)Nc2ccc3c(c2)CC(=O)N([C@H](C)CO)C[C@@H](C)[C@H](CN(C)S(=O)(=O)c2cccs2)O3)cc1	-23	29[16.7 µM]	-1	-1	13	-15
Cc1cc(/C=N/NC(=O)c2c(Br)cnn2C)c(C)n1-c1cccc(Br)c1	77*	nt	-5	2	nt	2
COc1ccc(NC(=O)Nc2ccc3c(c2)C(=O)N([C@@H](C)CO)C[C@H](C)[C@H](CN(C)S(=O)(=O)c2ccc(F)cc2)OCCCC[C@@H](C)O3)cc1	-13	12[16.7 µM]	-6	2	-7	-5
COc1cc2c(c(OC)c1OC)-c1ccc(N(C)CC(OC)OC)c(=O)cc1[C@@H](NC(C)=O)CC2	99*	i	60*	4	nt	-11
C=C1C2(C(=O)Nc3ccc(SC(F)F)cc3)CCC(C2)C1(C)C (stereo not drawn)	98*	nt	1	2	nt	-7
Cc1ccc(NC(=O)COC(=O)c2cccnc2Cl)cc1S(=O)(=O)N1CCOCC1	9	4	-3	-2	3	1
c1ccc(Nc2nc(N3CCCC3)nc(N3CCOCC3)n2)cc1	-36	61*	7	-1	nt	5
O=C(NCCCN1CCOCC1)c1cc(S(=O)(=O)N2CCOCC2)c(Cl)cc1Cl	7	-13	1	9.0*	-13	1
NC(=O)CC(NC(=O)c1ccccc1)c1ccc(N2CCC(Cc3ccccc3)CC2)c([N+](=O)[O-])c1 (stereo not drawn)	12	87*	22	1	10	0
COc1ccc(Nc2ccc(C(F)(F)F)cc2[N+](=O)[O-])cn1	18	59*	9	-1	nt	nt
Cc1cccc(-c2ccc([C@H]3[C@@H](CO)N4CCCCN(S(=O)(=O)c5cccc(C)c5)C[C@@H]34)cc2)c1	96*	nt	5	4	-7	nt

High-throughput results: PubChem BioAssay, Broad Institute
